Assay results reported in ChEMBL document CHEMBL3232716, “Tailoring cytotoxicity of antimicrobial peptidomimetics with high activity against multidrug-resistant Escherichia coli” (J Med Chem, 2014).
Converted amounts (≈) assume the structure as drawn. Square brackets hold non-standard residues; d marks the D form. Peptide text beside a SMILES is read from it. hArg = N=C(N)NCCCC[C@H](N)C(=O)O; Nspe = C[C@H](NCC(=O)O)c1ccccc1; Nphe = O=C(O)CNCc1ccccc1

Tests used:
[1] = tested on: Acinetobacter baumannii; experiment: Antibacterial activity against multidrug-resistant Acinetobacter baumannii clinical isolate E2-1228625 after 18 hrs by microdilution broth method; type: functional; details: clinical isolate E2-1228625, 18 h
[2] = tested on: Staphylococcus aureus; experiment: Antibacterial activity against methicillin-resistant Staphylococcus aureus ATCC 33591 after 18 hrs by microdilution broth method; type: functional; details: ATCC 33591, 18 h
How it was run: (§1)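 CLSI broth microdilution. […] Incubated 35 °C in ambient air for 18 h. MIC taken as the lowest concentration with no visible growth versus the compound-free control. Reported as median and range of three independent biological replicates run on separate days.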

[3] = tested on: HeLa; experiment: Cytotoxicity against human HeLa cells after 1 hr by MTS/PMS assay; type: cell-based
How it was run: (§2)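 Monolayers (passage 4–10) grown ~21–25 h to ~90% confluence. Seeding per well: HeLa 8000, HepG2 23 000, NIH 3T3 22 000, IEC-6 16 000, Caco-2 25 000. Cells washed with HBSS/10 mM Hepes pH 7.4 and exposed 1 h at 37 °C, 50 rpm, to compound 0–2000 μM in culture medium. MTS 240 μg/mL/PMS 2.4 μg/mL for 1.5–4 h, A492. Viability referenced to SDS and untreated controls; IC50 from one biological replicate in triplicate.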

[4] = tested on: Caco-2; experiment: Cytotoxicity against human Caco2 cells after 1 hr by MTS/PMS assay; type: cell-based; details: Caco-2, 1 h; how it was run: as §2
[5] = tested on: HepG2; experiment: Cytotoxicity against human HepG2 cells after 1 hr by MTS/PMS assay; type: cell-based; details: HepG2, 1 h; how it was run: as §2
[6] = Cytotoxicity against rat IEC-6 cells after 1 hr by MTS/PMS assay; type: cell-based; details: IEC-6, 1 h; how it was run: as §2
[7] = Cytotoxicity against mouse NIH/3T3 cells after 1 hr by MTS/PMS assay; type: cell-based; details: NIH3T3, 1 h; how it was run: as §2
[8] = tested on: HUVEC; experiment: Cytotoxicity against HUVEC after 1 hr by MTS/PMS assay; type: cell-based; details: Homo sapiens
How it was run: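 HUVEC seeded at 15 000 cells/well on collagen-coated wells (0.6 μg/cm2), passage 4–10, grown to ~90% confluence over 21–25 h. Cells exposed to compound (0–2000 μM) in F-12K medium for 1 h at 37 °C. MTS 240 μg/mL with PMS 9.6 μg/mL in HBSS for 1.5–4 h, then A492. Viability referenced to 0.2% SDS and untreated cells; IC50 reported.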

[9] = Binding affinity to synthetic POPC/POPG liposomal membrane at 20 uM by circular dichroism analysis; type: physicochemical; details: artificial membrane
How it was run: (§3)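 CD spectra recorded with 20 μM test compound and 2 mM liposomes in 10 mM Tris buffer, pH 7.5. Liposomes were roughly 100 nm: POPC/POPG 7:3 (bacterial model) or POPC/POPG/cholesterol 5:3:2 (mammalian model). Lipid concentration was standardized by enzymatic phospholipid colorimetric assay.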

[10] = Binding affinity to cholesterol containing synthetic POPC/POPG liposomal membrane at 20 uM by circular dichroism analysis; type: physicochemical; details: artificial membrane; how it was run: as §3
[11] = tested on: Escherichia coli; experiment: Antibacterial activity against Escherichia coli ATCC 25922 after 18 hrs by microdilution broth method; type: functional; details: ATCC 25922, 18 h; how it was run: as §1
[12] = tested on: Escherichia coli; experiment: Antibacterial activity against extended-spectrum beta-lactamase producing multidrug-resistant and colistin-susceptible Escherichia coli CTX-M-15 clinical isolate Aar 11 after 18 hrs by microdilution broth method; type: functional; details: CTX-M-15, 18 h
[13] = tested on: Escherichia coli; experiment: Antibacterial activity against NDM-1 producing Escherichia coli clinical isolate 74859898 after 18 hrs by microdilution broth method; type: functional; details: clinical isolate 74859898, 18 h
[14] = tested on: Enterococcus faecium; experiment: Antibacterial activity against vancomycin-resistant Enterococcus faecium ATCC 700221 after 18 hrs by microdilution broth method; details: ATCC 700221, 18 h

| Compound | MIC [1] [µM] | MIC [2] [µM] | IC50 [3] [µM] | IC50 [4] [µM] | IC50 [5] [µM] | IC50 [6] [µM] | IC50 [7] [µM] | IC50 [8] [µM] | Activity [9] | Activity [10] | MIC [11] [µM] | MIC [12] [µM] | MIC [13] [µM] | MIC [14] [µM] |
| --- | --- | --- | --- | --- | --- | --- | --- | --- | --- | --- | --- | --- | --- | --- |
| CC(=O)N[C@@H](CCCCNC(=N)N)C(=O)N(CC(=O)N[C@@H](CCCCN)C(=O)N(CC(=O)N[C@@H](CCCCNC(=N)N)C(=O)N(CC(=O)N[C@@H](CCCCN)C(=O)N(CC(=O)N[C@@H](CCCCNC(=N)N)C(=O)N(CC(N)=O)[C@@H](C)c1ccccc1)[C@@H](C)c1ccccc1)[C@@H](C)c1ccccc1)[C@@H](C)c1ccccc1)[C@@H](C)c1ccccc1 (Ac-[hArg][Nspe]K[Nspe][hArg][Nspe]K[Nspe][hArg][Nspe]-NH2) | 16 (≈ 26.1 µg/mL) | 32 (≈ 52.2 µg/mL) | 165 | 583 | 141 | 146 | 210 | 398 | Not Active | Not Active | 8 (≈ 13.1 µg/mL) | 8 (≈ 13.1 µg/mL) | 8 (≈ 13.1 µg/mL) | 8 (≈ 13.1 µg/mL) |
| CC(=O)N[C@@H](CCCCN)C(=O)N(CC(=O)N[C@@H](CCCCNC(=N)N)C(=O)N(CC(=O)N[C@@H](CCCCN)C(=O)N(CC(=O)N[C@@H](CCCCNC(=N)N)C(=O)N(CC(=O)N[C@@H](CCCCN)C(=O)N(CC(=O)N[C@@H](CCCCNC(=N)N)C(=O)N(CC(N)=O)[C@@H](C)c1ccccc1)[C@@H](C)c1ccccc1)[C@@H](C)c1ccccc1)[C@@H](C)c1ccccc1)[C@@H](C)c1ccccc1)[C@@H](C)c1ccccc1 (Ac-K[Nspe][hArg][Nspe]K[Nspe][hArg][Nspe]K[Nspe][hArg][Nspe]-NH2) | 2 (≈ 3.84 µg/mL) | 16 (≈ 30.7 µg/mL) | 52 | 376 | 77 | 67 | 121 | 351 | Not Active | Not Active | 2 (≈ 3.84 µg/mL) | 4 (≈ 7.69 µg/mL) | 2 (≈ 3.84 µg/mL) | 2 (≈ 3.84 µg/mL) |
| CC(=O)N[C@@H](CCCCN)C(=O)N(CC(=O)N[C@@H](CCCCNC(=N)N)C(=O)N(CC(=O)N[C@@H](CCCCN)C(=O)N(CC(=O)N[C@@H](CCCCNC(=N)N)C(=O)N(CC(=O)N[C@@H](CCCCN)C(=O)N(CC(=O)N[C@@H](CCCCNC(=N)N)C(=O)N(CC(=O)N[C@@H](CCCCN)C(=O)N(CC(N)=O)[C@@H](C)c1ccccc1)[C@@H](C)c1ccccc1)[C@@H](C)c1ccccc1)[C@@H](C)c1ccccc1)[C@@H](C)c1ccccc1)[C@@H](C)c1ccccc1)[C@@H](C)c1ccccc1 (Ac-K[Nspe][hArg][Nspe]K[Nspe][hArg][Nspe]K[Nspe][hArg][Nspe]K[Nspe]-NH2) | 1 (≈ 2.21 µg/mL) | 16 (≈ 35.4 µg/mL) | 21 | 182 | 35 | 30 | 67 | 145 | Not Active | Not Active | 1 (≈ 2.21 µg/mL) | 2 (≈ 4.42 µg/mL) | 1 (≈ 2.21 µg/mL) | 4 (≈ 8.84 µg/mL) |
| CC(=O)N[C@@H](CCCCN)C(=O)N(CCC(=O)N[C@@H](CCCCNC(=N)N)C(=O)N(CCC(=O)N[C@@H](CCCCN)C(=O)N(CCC(=O)N[C@@H](CCCCNC(=N)N)C(=O)N(CCC(=O)N[C@@H](CCCCN)C(=O)N(CCC(=O)N[C@@H](CCCCNC(=N)N)C(=O)N(CCC(N)=O)Cc1ccccc1)Cc1ccccc1)Cc1ccccc1)Cc1ccccc1)Cc1ccccc1)Cc1ccccc1 | 16 (≈ 30.7 µg/mL) | 32 (≈ 61.5 µg/mL) | 228 | > 1000 | 321 | 457 | 362 | > 1000 | Not Active | Not Active | 1 (≈ 1.92 µg/mL) | 1 (≈ 1.92 µg/mL) | 1 (≈ 1.92 µg/mL) | 32 (≈ 61.5 µg/mL) |
| CC(=O)N[C@@H](CCCCNC(=N)N)C(=O)N(CC(=O)N[C@@H](CCCCN)C(=O)N(CC(=O)N[C@@H](CCCCNC(=N)N)C(=O)N(CC(=O)N[C@@H](CCCCN)C(=O)N(CC(=O)N[C@@H](CCCCNC(=N)N)C(=O)N(CC(N)=O)Cc1ccccc1)Cc1ccccc1)Cc1ccccc1)Cc1ccccc1)Cc1ccccc1 (Ac-[hArg][Nphe]K[Nphe][hArg][Nphe]K[Nphe][hArg][Nphe]-NH2) | > 128 | 128 (≈ 200 µg/mL) | 506 | > 1000 | 980 | 972 | > 1000 | > 1000 | Not Active | Not Active | 8 (≈ 12.5 µg/mL) | 16 (≈ 25 µg/mL) | 8 (≈ 12.5 µg/mL) | 128 (≈ 200 µg/mL) |
| CC(=O)N[C@@H](CCCCN)C(=O)N(CC(=O)N[C@@H](CCCCNC(=N)N)C(=O)N(CC(=O)N[C@@H](CCCCN)C(=O)N(CC(=O)N[C@@H](CCCCNC(=N)N)C(=O)N(CC(=O)N[C@@H](CCCCN)C(=O)N(CC(=O)N[C@@H](CCCCNC(=N)N)C(=O)N(CC(=O)N[C@@H](CCCCN)C(=O)N(CC(N)=O)Cc1ccccc1)Cc1ccccc1)Cc1ccccc1)Cc1ccccc1)Cc1ccccc1)Cc1ccccc1)Cc1ccccc1 (Ac-K[Nphe][hArg][Nphe]K[Nphe][hArg][Nphe]K[Nphe][hArg][Nphe]K[Nphe]-NH2) | 4 (≈ 8.45 µg/mL) | 32 (≈ 67.6 µg/mL) | 99 | > 1000 | 378 | 319 | 254 | 418 | Not Active | Not Active | 1 (≈ 2.11 µg/mL) | 1 (≈ 2.11 µg/mL) | 1 (≈ 2.11 µg/mL) | 8 (≈ 16.9 µg/mL) |
| CC(=O)N[C@@H](CCCCN)C(=O)N(CCC(=O)N[C@@H](CCCCNC(=N)N)C(=O)N(CCC(=O)N[C@@H](CCCCN)C(=O)N(CCC(=O)N[C@@H](CCCCNC(=N)N)C(=O)N(CCC(=O)N[C@@H](CCCCN)C(=O)N(CCC(=O)N[C@@H](CCCCNC(=N)N)C(=O)N(CCC(=O)N[C@@H](CCCCN)C(=O)N(CCC(N)=O)[C@@H](C)c1ccccc1)[C@@H](C)c1ccccc1)[C@@H](C)c1ccccc1)[C@@H](C)c1ccccc1)[C@@H](C)c1ccccc1)[C@@H](C)c1ccccc1)[C@@H](C)c1ccccc1 | 2 (≈ 4.62 µg/mL) | 8 (≈ 18.5 µg/mL) | 26 | 197 | 48 | 80 | 89 | 236 | Not Active | Not Active | 2 (≈ 4.62 µg/mL) | 2 (≈ 4.62 µg/mL) | 2 (≈ 4.62 µg/mL) | 4 (≈ 9.24 µg/mL) |
